Measured values collected from several papers.
Each line is one published result; the experiments were not run side by side.
Target: Mitogen-activated protein kinase kinase kinase kinase 1 (MAP4K1, Homo sapiens, UniProt Q92918)

Structure (SMILES) | read-out | action | method | tested at | measurement | value
C=CC(=O)N1CCC[C@@H](n2nc(-c3ccc(Oc4ccccc4)cc3)c3c(N)ncnc32)C1 | enzyme activity | inhibitor | – | 1 µM | inhibition | 10%
COc1ccc2oc(-c3ccc4nc(N)oc4c3)c/c(=N\c3ccccc3NC(=O)CCN)c2c1 | binding | – | – | 1 µM | remaining binding | 109%
CN1CCN(C(=O)c2ccc(NC(=O)Nc3ccc(N(C)c4ccnc(Nc5ccc(CS(C)(=O)=O)cc5)n4)cc3)cc2)CC1 | binding | – | competition with immobilised ligand | 1 µM | remaining binding | 2.6%
CCCCC(=O)Nc1ccc(-c2ccc3ncn(CCC)c(=O)c3c2)cn1 | binding | – | competition with immobilised ligand | 0.5 µM | remaining binding | 100%
C#Cc1cc(-c2cc(Nc3nc(N[C@@H](C)c4ccc(F)cn4)ncc3Cl)n[nH]2)ccc1C=O | enzyme activity | inhibitor | – | 0.2 µM | inhibition | 47.8%
CC(C)S(=O)(=O)c1ccc2nccc(Nc3ccc4sc(C5CCCC5)nc4c3)c2c1 | enzyme activity | inhibitor | – | 1 µM | activity vs control | 102%
C[C@H]1CC[C@H](n2c3cnccc3c3cnc(Nc4ccc5c(n4)CCN(C(=O)CO)C5)nc32)CC1 | binding | – | competition with immobilised ligand | 1 µM | remaining binding | 66%
CO[C@@H]1[C@H](N(C)C(=O)c2ccccc2)C[C@H]2O[C@]1(C)n1c3ccccc3c3c4c(c5c6ccccc6n2c5c31)C(=O)NC4 | enzyme activity | inhibitor | – | 1 µM | inhibition | 80%
